According to paper PMC7610487 (Nature chemical biology, 2020):

Tested on: zebrafish embryos
Experiment: Effects of the fluorogens on zebrafish embryogenesis
Format: in vivo
Outline: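 Wild-type AB zebrafish embryos were raised at 28°C and staged as hours postfertilization. Fluorogen exposure started at 50% epiboly, either as a 1 h pulse or continuously overnight to 24 hpf. At 48 hpf, embryos were examined by brightfield microscopy and scored into three classes: no defect, axis defects, or dead.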

[1] = 5 μM fluorogen during 1 hour at 50% epiboly
[2] = 5 μM fluorogen overnight from 50% epiboly to 24 hpf

Compound	effects on embryos scored at 48 hpf [1]	effects on embryos scored at 48 hpf [2]
COc1cc(C=C2SC(=S)NC2=O)cc(OC)c1O [HBR-3,5DOM, 4-hydroxy-3,5-dimethoxybenzylidene rhodanine]	No deleterious effects	No deleterious effects
Cc1cc(C=C2SC(=S)NC2=O)ccc1O [HMBR, 4-hydroxy-3-methylbenzylidene rhodanine]	No deleterious effects	No deleterious effects
